OX1R antag-1: OX1R (human) antagonism; OX1R-expressing cells, FRET antagonist read-out; inhibition, % at 6.6 µM; 330,000 tested, 1.8% active; in the data active means inhibition mostly above about 38%, no sharp cut-off; inactive means mostly below about 40%
Target sequence (O43613 whole entry, looked up): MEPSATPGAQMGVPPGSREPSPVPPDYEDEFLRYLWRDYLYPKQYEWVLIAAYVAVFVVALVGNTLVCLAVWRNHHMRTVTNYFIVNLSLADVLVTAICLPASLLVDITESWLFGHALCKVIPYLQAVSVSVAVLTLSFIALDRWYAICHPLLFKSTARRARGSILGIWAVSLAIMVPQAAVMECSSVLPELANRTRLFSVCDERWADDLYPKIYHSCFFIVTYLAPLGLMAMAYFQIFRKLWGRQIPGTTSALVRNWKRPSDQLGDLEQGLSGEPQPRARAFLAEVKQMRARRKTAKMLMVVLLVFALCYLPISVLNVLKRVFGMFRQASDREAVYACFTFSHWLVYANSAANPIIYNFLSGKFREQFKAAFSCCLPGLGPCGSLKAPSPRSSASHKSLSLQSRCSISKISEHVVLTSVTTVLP
CHO parental Ca: counter-screen: ATP calcium response change in parental CHO cells; 330,000 tested, 0.63% active; parental CHO-K1, ATP-induced calcium, Fluo-8 fluorescence; inhibition, % at 5.6 µM;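 active means inhibition above that plate's mean sample inhibition plus 3 SD, cut at about 26% in these data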
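Material: parental CHO cells / Compound: single nominal dose of 5.6 µM per compound / Signal: Fluo-8 fluorescence / Replicates: singlicate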
CHO-K1 Ca antag: nonselective inhibitor or artifact in parental CHO-K1 cells | ATP-induced calcium, Fluo-8 fluorescence | inhibition, % at 3 µM | 360,000 tested, 0.6% active;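 active means inhibition above a per-plate cutoff, the plate's mean sample inhibition plus 3 SD, cut at about 24% in these data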
OX1R antag-2: blocks the human orexin 1 receptor; O43613; CHO/OX1R cells, Fluo-8 calcium fluorescence, orexin A; inhibition, % at 5 µM; 330,000 tested, 0.43% active; AID 434989;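 active means inhibition above its plate's threshold, mean inhibition of all tested compounds on the plate plus 3 SD, cut at about 37% in these data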
M1 ag parental: counter-screen for M1 agonists: effect in parental CHO-K1 cells; Fluo-8 calcium fluorescence; scaled to maximal ATP response, vehicle zero; activation, % at 3 µM; 360,000 tested, 0.48% active; AID 602248; in the data active means activation above about 15%;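 further: untransfected CHO-K1 host cells lacking M1 receptor as counterscreen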
CHO-K1 Ca PAM: counter-screen for M1 PAMs: effect in parental CHO-K1 cells; ATP EC20, Fluo-8 calcium fluorescence; 0% at ATP EC20, 100% at ATP max; 360,000 tested, 0.02% active; activation, % at 3 µM;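 active means activation above the run cutoff, the mean activation of all test compounds plus 3 SD, cut at about 40% in these data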;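 further: peak over basal fluorescence ratio in a 140 s read after ATP addition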
Each line names hits and unclear results; the compound was inactive in the other large screens. The list is not random: actives were taken first. Their share in the collection is about 2.9%.

N#Cc1cc2c(=O)n3ccccc3nc2n(Cc2cccnc2)c1=O	none
CC(C)c1ccc(-c2nnc(SCC(=O)NC3CC3)n2C)cc1	none
CC(SC1=NCCN1S(=O)(=O)c1ccccc1)c1ccccc1 (centres undefined)	none
COc1cccc(OCCn2cc(C(=O)c3ccco3)c3ccccc32)c1	OX1R antag-2 46.1
O=c1[nH]nc(Br)c(=O)n1C(c1ccccc1)c1ccccc1	M1 ag parental 26 (no result: OX1R antag-1, CHO parental Ca, OX1R antag-2)
CCCOc1ccc(CNC(=O)CCC(=O)n2ncc3cc(C)ccc32)cc1	none
CC(=O)Oc1cccc(N2C(=O)c3ccc(C(=O)O)cc3C2=O)c1	none
Cc1cc(N)n2ncc(-c3cccc(Br)c3)c2n1	OX1R antag-1 43
CC(C)(Oc1ccc(Cl)cc1)C(=O)Nc1cccnc1	none
CCCN1CCc2c(sc(NC(=O)C3CCN(S(=O)(=O)c4cccs4)CC3)c2C(N)=O)C1	CHO-K1 Ca antag 29
CCCCCN(C(=O)CCC(=O)OCc1cccc(Br)c1)c1c(N)n(CCCC)c(=O)[nH]c1=O	none
Cn1nc(OC(=O)Nc2ccc(F)cc2)cc1C(F)(F)F	none
O=C(NC(NC(=S)Nc1ccc(Cl)cc1Cl)C(Cl)(Cl)Cl)c1cccc([N+](=O)[O-])c1 (centres undefined)	CHO parental Ca 40.9, OX1R antag-2 42.2
COc1ccc(-c2n[nH]c(C(F)(F)F)c2-c2cc3ccccc3o2)c(O)c1	CHO parental Ca 78, OX1R antag-2 52
Cc1ccc(S(=O)(=O)CCc2nnc(N)s2)cc1C	CHO parental Ca 38
CCc1nc(SCC(=O)c2ccc3c(c2)OCCO3)c2ccccc2n1	OX1R antag-1 57.7
Cc1ccc(C(=O)N/C(=C/c2ccc(-c3cc(C(F)(F)F)ccc3Cl)o2)C(=O)NCc2cccnc2)cc1	OX1R antag-1 36.0
N#Cc1cn(-c2cccc(C(F)(F)F)c2)c(=O)[nH]c1=O	none
Cc1ccc(NC(=O)CSc2nnc(-c3cccs3)n2Cc2ccco2)cc1	none
Cc1ccc(NC(=O)CN(C)S(=O)(=O)c2ccc(Cl)s2)c(O)c1	none
COc1ccc(N=C2SCC(=O)N2CCc2ccc(OC)c(OC)c2)cc1	none
COc1ccc(N)c2c1C(=O)c1ccccc1C2=O	OX1R antag-1 70.2
COc1ccc(CNC(=O)C(CCSC)NS(=O)(=O)c2ccccc2F)cc1 (centres undefined)	none
c1ccc2c(c1)CCN(c1nc3ccccc3n3cnnc13)C2	OX1R antag-1 53
COc1cc(/C=C/C(=O)OC(C)C(=O)Nc2c(C)n(C)n(-c3ccccc3)c2=O)ccc1O (centres undefined)	none
Cc1ccccc1NC(=O)CSc1nnc(-c2ccccc2)n1-c1ccccc1	none
CCn1c(=NC(=O)C2COc3ccccc3O2)sc2c(OC)ccc(OC)c21 (centres undefined)	none
Cc1ccc(NC(=O)COC(=O)CC2SC(N3CCCC3)=NC2=O)cc1 (centres undefined)	none
O=[N+]([O-])c1ccc(/C=C/C2=NN(c3ccccc3)C(c3ccco3)C2)cc1 (centres undefined)	CHO parental Ca 69, CHO-K1 Ca antag 33, OX1R antag-2 80, M1 ag parental 20
CC(=O)c1ccc(NC(=O)c2ccc3nc(-c4ccco4)c(-c4ccco4)nc3c2)cc1	none
COc1cc(Cl)c(NC2=CC(=O)C(=O)c3ccccc32)c(OC)c1	OX1R antag-1 33
COc1cccc(CN2CCC2(C)C(=O)Nc2cccc3cccnc23)c1OC (centres undefined)	none (no result: OX1R antag-1, CHO parental Ca, OX1R antag-2)
CN(C)CCN=Cc1c(O)n(-c2ccc(S(=O)(=O)N3CCOCC3)cc2)c(=O)c2ccccc12	none (no result: OX1R antag-1, CHO parental Ca, OX1R antag-2)
COc1cccc2sc3cc(C#Cc4ccccn4)ccc3c(=O)c12	OX1R antag-1 63
CCOC(=O)c1ccc(NC(=O)c2ccc(NC(=O)c3ccccc3)cc2)cc1	none
CCNC(=O)COC(=O)CNC(=O)c1cc(Cl)cc([N+](=O)[O-])c1	OX1R antag-1 41
Nc1nnc(CCS(=O)(=O)c2ccc(Cl)cc2)s1	none
COc1ccc(C(=S)N2CCOCC2)cc1OC(=O)c1ccc([N+](=O)[O-])cc1[N+](=O)[O-]	none
O=C(CSc1nc(Cc2ccccc2)nc2ccccc12)c1ccc2c(c1)OCCO2	OX1R antag-1 41.4
Cc1ccc(-n2c(C)cc(/C=N/NC(=O)CC3(C)OCCO3)c2C)c(C)c1	none
COc1cccc(C(=O)/C=C/Nc2ccc(NC(C)=O)cc2)c1	none
Cc1cccc(C)c1N=Nc1c(C)cc(O)cc1C	CHO parental Ca 60
Cc1nnc(N/N=C/c2ccc(Br)cc2)n1N	none
CCn1c(SCC(=O)Nc2nc(C)c(C)s2)nnc1-c1cccs1	none
O=C(Nc1nnc(CSCc2ccccc2F)s1)c1cccc([N+](=O)[O-])c1	OX1R antag-1 43
N#CC1=C(N)N2C(=C(C#N)C1c1ccc(Br)cc1)Nc1ccccc12 (centres undefined)	OX1R antag-1 76 (no result: CHO-K1 Ca antag, M1 ag parental, CHO-K1 Ca PAM)
O=C(c1cc(COc2ccc(F)cc2Cl)on1)N1CCC(OCc2cccnc2)CC1	CHO parental Ca 60.6, OX1R antag-2 45.3
CC(C)CN(C(=O)CSc1nc2ccccc2o1)c1c(N)n(Cc2ccccc2)c(=O)[nH]c1=O	OX1R antag-1 30.6
NC(=O)c1c(NC(=O)c2ccc(F)cc2)sc2c1CCC2	OX1R antag-1 51.1
CC12CCC(C(=O)NNC(=O)c3ccccc3)(OC1=O)C2(C)C (centres undefined)	none
Cc1ccc(OCCC(=O)OCC(=O)c2c(N)n(CC(C)C)c(=O)n(C)c2=O)cc1	none
C=CCC[C@@H](CCCCC)OC(=O)/C=C/[C@@H](O)[C@H](O)C[C@@H](O)CC=C	none (no result: OX1R antag-1, CHO parental Ca, OX1R antag-2)
CC1CCC(N2CCN(C(=O)c3ccccc3F)CC2)CC1 (centres undefined)	none
Nc1[nH]n2c(=O)cc(-c3ccccc3)nc2c1N=Nc1ccc(S(N)(=O)=O)cc1	CHO-K1 Ca antag 24.7
CC(C)CN(C(=O)CSc1nnc(-c2ccco2)o1)c1c(N)n(Cc2ccccc2)c(=O)[nH]c1=O	OX1R antag-1 67.8
CCC(=O)NC1=C(NC(C)c2ccccc2)C(=O)c2ccccc2C1=O (centres undefined)	OX1R antag-1 64
CCCCOCCCNC(=O)N[C@H](C(=O)OC)C(C)CC (some centres undefined)	none
Cc1nnc(NC(=O)CC(C)c2ccccc2)s1 (centres undefined)	none
COCCn1c(SCC#N)nnc1-c1ccc([N+](=O)[O-])cc1	OX1R antag-1 72
Clc1ccc(-c2ccc(-c3nn4c(-c5ccco5)nnc4s3)o2)cc1	none
CC1(C(=O)NNC(=O)c2cccc([N+](=O)[O-])c2)CC1(Br)Br (centres undefined)	OX1R antag-1 42
COc1ccc2ncc(S(=O)(=O)c3ccccc3)c(N3CCN(c4ccccc4)CC3)c2c1	none
COc1ccc(CCN2C(=O)CSC2=Nc2ccc(C(C)C)cc2)cc1OC	CHO parental Ca 29
COc1cc(NC(=O)CCc2nnc3ccc(N4CCOCC4)nn23)cc(OC)c1OC	none

High-throughput results as filed in PubChem.
